Only some compounds are listed: those with a hit (about 3% of all), similar ones and a draw of the others.
TRPC4 agonist = opens the mouse TRPC4 cation channel | HEK293 TRPC4beta/mu-opioid, Fluo4 calcium fluorescence; stronger effect = higher value | B-score at 10 µM | 310,000 compounds, 0.49% hits | AID 2237;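 active = B-score above 5 SD of library B-scores, and initial fluorescence ratio not above library mean plus 5 SD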;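 note: positive B-score marks a calcium rise read as TRPC4 activation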
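Technique: kinetic Fluo4 calcium fluorescence; Test system: TRPC4beta and mu-opioid receptor HEK293 stable cells; Measure: B-scored integrated calcium fluorescence ratio; Benchmarks: low control buffer alone, high control maximal DAMGO; Schedule: 45 min room-temperature Fluo4 loading, 110 s read.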
TRPC4 block = blocks the mouse TRPC4 cation channel; 300,000 compounds, 0.39% hits; Q9QUQ5; B-score at 10 µM; HEK293 TRPC4beta/mu-opioid, DAMGO-evoked Fluo4 calcium flux; stronger effect = lower value;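 active = B-score over 3 SD under the library average, no early fluorescence shift, positive overall ratio signal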
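Assay system: HEK293 cells with stable TRPC4beta plus mu-opioid receptor expression. Dosing: single dose. Measured by: Fluo4 Ca2+ flux fluorescence. Also added: DAMGO in two steps, submaximal then maximal. Read-out: B score from integrated Fluo4 fluorescence ratio.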
TRPC6 act = activators of mouse TRPC6 channel. B-score at 10 µM. Q61143. 310,000 compounds, 0.13% hits. AID 2550. HEK293-TRPC6 membrane potential dye fluorescence; stronger effect = higher value;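 active = B-score of the integrated fluorescence ratio above library mean plus 3 SD, and starting fluorescence ratio within library mean plus 5 SD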;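 note: higher score means more depolarization so channel activation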
TRPC6 inh = blocks the mouse TRPC6 cation channel | Q61143 | AID 2553 | B-score at 10 µM | 310,000 compounds, 1.1% hits | HEK293-TRPC6, membrane potential dye, ACh-evoked depolarization; stronger effect = lower value;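 active = B-score under library mean minus 3 SD, initial fluorescence not abnormally high, positive integrated signal ratio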;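 note: B-score derived from integrated fluorescence ratio over the kinetic read; more negative B-score means stronger inhibition of depolarization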
TRPC4 PAM = allosterically enhances the mouse TRPC4 cation channel; AID 2227; Q9QUQ5; 310,000 compounds, 0.42% hits; B-score at 10 µM; HEK293 TRPC4beta/mu-opioid, DAMGO EC20, Fluo-4 Ca2+ flux; stronger effect = higher value;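 active = B-score of calcium response area above 5 SD of library B-scores, with initial fluorescence ratio within 5 SD of library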
Kir21 block = Kir2.1 (mouse) channel inhibition; HEK293-Kir2.1, FluxOR thallium flux fluorescence; stronger effect = lower value; B-score at 10 µM; 310,000 compounds, 0.85% hits;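 active = fluorescence ratio B-score at or below minus 3 SD of library scores, with starting-brightness B-score within 2 SD, cut at about -4.2 in these data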;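 note: channel flux triggered by added potassium and thallium sulfate stimulus; B-score of peak minus minimum fluorescence over baseline after thallium stimulus; more negative B-score means stronger Kir2.1 block with less thallium influx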
Target sequence (P35561 whole entry, looked up): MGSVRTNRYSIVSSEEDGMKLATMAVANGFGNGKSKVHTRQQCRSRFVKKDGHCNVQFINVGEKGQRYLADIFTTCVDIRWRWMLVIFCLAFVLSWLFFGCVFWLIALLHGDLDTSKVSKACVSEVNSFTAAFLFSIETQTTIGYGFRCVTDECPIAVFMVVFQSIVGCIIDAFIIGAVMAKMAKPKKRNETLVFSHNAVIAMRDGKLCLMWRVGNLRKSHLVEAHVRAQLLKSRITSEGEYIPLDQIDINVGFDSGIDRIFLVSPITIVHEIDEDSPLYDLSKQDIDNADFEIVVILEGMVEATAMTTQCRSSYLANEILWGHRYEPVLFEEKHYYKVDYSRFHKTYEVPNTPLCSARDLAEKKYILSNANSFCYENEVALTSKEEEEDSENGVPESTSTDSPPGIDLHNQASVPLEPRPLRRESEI
A number is an active result; - = inactive.

SMILES	TRPC4 agonist	TRPC4 block	TRPC6 act	TRPC6 inh	TRPC4 PAM	Kir21 block
CCOc1ccc(/C=C(\C#N)C(=O)c2c(C)[nH]c3ccccc23)cc1OC	-	-	-	-	-	-
CC(CC(=O)Nc1ccc(S(=O)(=O)Nc2ncccn2)cc1)c1ccccc1 (stereo unspecified)	-	-	-	-	-	-
CCCCOC(=O)c1ccc(NC(=S)NC(=O)c2ccco2)cc1	-	-	-	-	-	-
CC(Oc1ccc2ccc(=O)oc2c1)C(=O)N1CCOCC1 (stereo unspecified)	-	-	-	-	-	-
CCN1CCN(C(=O)C2CCN(c3nnc(C)c4c(C)n(-c5ccc(C)cc5)nc34)CC2)CC1	-	-5	-	-	-	-
O=C1CC(N2CCN(c3nc4ccccc4s3)CC2)C(=O)N1c1ccc(F)cc1 (stereo unspecified)	-	-	-	-	14	-
COc1ccc(-c2[nH]c3ccccc3c2SCCNC(=O)c2ccccc2)cc1	-	-	-	-	-	-
CC[n+]1c(C=C2C=C(C)OC(C)=C2)sc2ccccc21	-	-8	-	-	-	-
Cc1cc(C)n(C(C[N+](=O)[O-])c2ccc(Cl)cc2)n1 (stereo unspecified)	-	-	-	-	-	-5.2
Fc1cccc(CSc2ccc3nnc(-c4cccnc4)n3n2)c1	-	-	-	-	-	-
COC(=O)c1ccccc1NC(=O)c1cnn2cccnc12	-	-	-	-	54	-
CCCC(=O)NCCc1cc2ccc(C)c(C)c2[nH]c1=O	-	-	-	-	12	-
Cc1oc(C(C)(C)C)cc1C(=O)N1CCN(c2ncccc2C(F)(F)F)CC1	-	-	-	-	11	-
CCOC(=O)C1=C(C)N(C)C(=O)NC1c1cccc([N+](=O)[O-])c1 (stereo unspecified)	-	-	-	-	-	-
CS(=O)(=O)c1nc(-c2cccs2)cc(C(F)(F)F)n1	-	-	-	-	-	-5.97
CCCNC(=O)c1nnsc1S(=O)c1ccc(Cl)cc1 (stereo unspecified)	-	-6	-	-	-	-6.1
O=C(CN1C(=O)NC2NC(=O)NC21)NC1CCCCC1 (stereo unspecified)	-	-	-	-	-	-
CCCCn1c(N)c(N(CC(C)C)C(=O)c2ccc(OCc3c(C)noc3C)cc2)c(=O)[nH]c1=O	-	-	-	-	-	-
CC1CC(C)CN(C(=O)c2nn(C)c3c2CS(=O)(=O)c2ccccc2-3)C1 (stereo unspecified)	-	-	-	-	-	-
COc1ccc(C(CNC(=O)c2cccc(Br)c2)N2CCCC2)cc1 (stereo unspecified)	89	-	-	-	-	-
CN1CCN(NC(=O)c2cc(S(=O)(=O)Nc3ccc(Cl)cc3)ccc2Cl)CC1	-	-	-	-	-	-
Cc1nc2ccc(OC(=O)c3ccccc3)cc2s1	-	-	-	-	-	-4.79
COc1ccccc1N1CC(C(=O)Nc2ccccc2N2CCCC2)CC1=O (stereo unspecified)	-	-	-	-	-	-
CC(O)(C#CCN1CCOCC1)c1ccccc1 (stereo unspecified)	-	-	-	-	-	-
CCCN(C(=O)C(C)Oc1cccc(Cl)c1)c1c(N)n(Cc2ccccc2)c(=O)[nH]c1=O (stereo unspecified)	-	-	-	-	-	-
SMILES	TRPC4 agonist	TRPC4 block	TRPC6 act	TRPC6 inh	TRPC4 PAM	Kir21 block
COc1cc(/C=C/C(=O)OCC(=O)Nc2c(C)n(C)n(-c3ccccc3)c2=O)ccc1OCC#N	125	-	-	-	-	-
COc1ccc(CC2(CO)CCN(C/C=C/c3ccccc3OC)CC2)cc1	-	-6	-	-	-	-
O=C(c1cccs1)c1c[nH]cc1-c1ccccc1	-	-	-	-	-	-
CCS(=O)(=O)C1=NN2C(=N)/C(=C\c3ccc(OC(=O)c4ccco4)c(Br)c3)C(=O)N=C2S1	-	-	-	-	-	-6.1
C/C=C/c1ccc(OCC(O)CN(C)Cc2ccc(SC)cc2)c(OC)c1 (stereo unspecified)	-	-	-	-	-	-10.8
OC(CNCCc1ccc(C(F)(F)F)cc1)COC(c1ccccc1)c1ccccc1 (stereo unspecified)	-	-	-	-	-	-7.88
Cc1ccc(NC(=S)NCCc2c[nH]c3ccccc23)c(C)c1	-	-	-	-	-	-7.3
O=C(NC1CCN(C(=O)Nc2ccc(F)cc2)CC1)c1ccc(F)cc1	-	-	-	-	-	-
CCOC(=O)c1[nH]ncc1CN1CCC(Cc2ccccc2)(C(=O)OCC)CC1	-	-	-	-	-	-
OCC1(CC2CCCCO2)CCN(Cc2nc3ccccc3[nH]2)CC1 (stereo unspecified)	110	-8	-	-	-	-
Cc1c(CCOC(=O)CC23CC4CC(CC(C4)C2)C3)sc[n+]1CC(=O)c1ccccc1	-	-5	-	-	-	-
CCN1C/C(=N\S(=O)(=O)/N=C2\CN(CC)C(=O)N2CC)N(CC)C1=O	-	-	-	-	-	-
Cc1cc(C)c2nc(C)cc(N/N=C/c3ccc(O)cc3)c2c1	-	-6	-	-	-	-10
Clc1ccccc1-c1nnc2n1-c1ccccc1SC2	-	-	-	-	-	-
COc1cc(C(=O)NC2CC(C)(C)CC(C)(C)C2)ccc1OC1CCN(C(C)=O)CC1	-	-	-	-	-	-
Cc1ccc(C)c(N2CCN(CCCNC(=O)CCn3c(=O)c4cccn4c4cccnc43)CC2)c1	-	-	-	-	-	-
COc1ccc(C(=O)NC2CCN(CC(=O)N3CCCCC3)CC2)cc1	-	-	-	-	-	-
COc1cccc(NC(=O)CSc2nccn2-c2cccc(OC)c2)c1	-	-	-	-	-	-
CSc1ncccc1C(=O)N1CCN(S(=O)(=O)c2ccccc2)CC1	-	-	-	-	-	-
COc1cccc(CC(=O)NC2CCCN(Cc3ccc(Cl)cc3)C2)c1 (stereo unspecified)	-	-	-	-	14	-
CCCn1c(-c2ccc(F)cc2)n[nH]c1=S	-	-	-	-	-	-
O=C(c1ccc([N+](=O)[O-])s1)N1CCN(c2cccc(Cl)c2)CC1	-	-6	-	-	-	-
COc1ccccc1NC(=S)NCCc1c[nH]c2ccccc12	-	-	-	-	-	-6.3
C=CCNC(=S)N(CC)c1cccc2ccccc12	-	-	-	-	-	-5.3
Cc1cc(S(=O)(=O)Nc2ccc3cn[nH]c3c2)c(C)cc1Cl	-	-	-	-	-	-5.19
CNC(=S)NNC(=O)c1cccn(Cc2cccc(Cl)c2)c1=O	-	-	-	-	13	-

High-throughput results as filed in PubChem BioAssay.
